OX1R antag-1: human HCRTR1 antagonism. O43613. CHO/OX1R cells, Fluo-8 calcium fluorescence, orexin A. inhibition, % at 5 µM. hit rate 0.43% among 330,000. AID 434989;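 active means inhibition above its plate's threshold, mean inhibition of all tested compounds on the plate plus 3 SD, cut at about 37% in these data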
Target sequence (O43613 whole entry, looked up): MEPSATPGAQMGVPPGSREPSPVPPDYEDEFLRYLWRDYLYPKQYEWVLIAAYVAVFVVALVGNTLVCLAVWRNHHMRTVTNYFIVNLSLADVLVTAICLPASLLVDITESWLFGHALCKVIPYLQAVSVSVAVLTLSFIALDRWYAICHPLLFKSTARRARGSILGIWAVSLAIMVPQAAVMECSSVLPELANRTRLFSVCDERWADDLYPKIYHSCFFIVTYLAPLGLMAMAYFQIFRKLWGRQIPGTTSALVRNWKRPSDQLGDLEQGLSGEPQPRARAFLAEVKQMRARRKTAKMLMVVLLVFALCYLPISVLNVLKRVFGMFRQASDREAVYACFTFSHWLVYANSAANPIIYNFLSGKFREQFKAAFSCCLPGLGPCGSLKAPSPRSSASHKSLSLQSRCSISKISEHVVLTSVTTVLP
CHO-K1 Ca antag: counter-screen for M1 antagonists: effect in parental CHO-K1 cells. ATP-induced calcium, Fluo-8 fluorescence. inhibition, % at 3 µM. hit rate 0.6% among 360,000. AID 602250;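 active means inhibition above a per-plate cutoff, the plate's mean sample inhibition plus 3 SD, cut at about 24% in these data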
M1 ag parental: nonselective activator or artifact in parental CHO-K1 cells | Fluo-8 calcium fluorescence; scaled to maximal ATP response, vehicle zero | activation, % at 3 µM | hit rate 0.48% among 360,000; in the data active means activation above about 15%;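 further: untransfected CHO-K1 host cells lacking M1 receptor as counterscreen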
M1 PAM parental: counter-screen for M1 PAMs: effect in parental CHO-K1 cells; ATP EC20, Fluo-8 calcium fluorescence; 0% at ATP EC20, 100% at ATP max; activation, % at 3 µM; hit rate 0.02% among 360,000; AID 602247;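 active means activation above the run cutoff, the mean activation of all test compounds plus 3 SD, cut at about 40% in these data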;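 further: peak over basal fluorescence ratio in a 140 s read after ATP addition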
OX1R antag-2: blocks the human orexin 1 receptor; O43613; OX1R-expressing cells, FRET antagonist read-out; AID 485270; hit rate 1.8% among 330,000; inhibition, % at 6.6 µM; in the data active means inhibition mostly above about 38%, no sharp cut-off; inactive means mostly below about 40%
CHO parental Ca: signal in parental CHO cells, OX1R antagonist counter-screen; parental CHO-K1, ATP-induced calcium, Fluo-8 fluorescence; inhibition, % at 5.6 µM; hit rate 0.63% among 330,000; AID 463079;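 active means inhibition above that plate's mean sample inhibition plus 3 SD, cut at about 26% in these data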
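Assay system – parental CHO cells · Reagent – ATP stimulus · Detection – intracellular calcium via Fluo-8 no-wash fluorescent dye · Evaluation – percent inhibition of ATP-evoked calcium rise, normalized to controls · Controls – ATP wells versus no-ATP DMSO wells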
Numbers stand for hits; . = inactive; / = no result shown; + = active, no number. Only some compounds are listed: those with a hit (about 2.9% of all), similar ones and a draw of the others.

SMILES	OX1R antag-1	CHO-K1 Ca antag	M1 ag parental	M1 PAM parental	OX1R antag-2	CHO parental Ca
Oc1[nH]c(=S)sc1C=C1N=c2ccccc2=N1	.	.	.	.	.	.
CCOC(OCC)c1cn(Cc2ccc(C(=O)c3ccccc3)cc2)nn1	.	.	.	.	.	44.2
O=[N+]([O-])c1ccc(S(=O)(=O)NCCN2CCOCC2)cc1	.	.	.	.	43	.
FC(F)(F)c1cnc(COc2cc(Cl)cc(Cl)c2)c(Cl)c1	.	.	.	.	.	.
COc1ccc(C(=O)Cn2c(N3CCCCC3)nc3c2c(=O)n(C)c(=O)n3C)cc1OC	/	.	18.4	.	/	/
NC(c1ccccc1)c1csc(Nc2ccc(C(=O)c3ccccc3)cc2)n1 (stereo unspecified)	/	.	.	.	/	/
O=C(O)CCSc1nc2ccccc2n1CCOc1ccccc1	.	.	.	.	.	.
COc1ccc2c(c1OC)C(=O)N1C(C(=O)O)Cc3c([nH]c4ccccc34)C21 (stereo unspecified)	.	.	.	.	75	.
O=C(CN1C(=O)NC2(CCCC2)C1=O)N1CCN(S(=O)(=O)c2ccc(Cl)c(C(F)(F)F)c2)CC1	.	.	.	.	.	.
COc1ccc(NS(=O)(=O)c2ccc(C(=O)NCC3(N4CCOCC4)CCCCC3)cc2)cc1	.	.	15.5	.	.	.
O=C1c2ccccc2C(=O)c2c1cccc2N1CCCC1	.	.	.	.	.	.
N=c1c(C(=O)NCCN2CCOCC2)cc2c(=O)n3ccccc3nc2n1Cc1ccc(F)cc1	.	.	.	.	60	.
COc1ccc(N2CCN(Cc3nc4c(c(=O)n(C)c(=O)n4C)n3CCc3ccccc3)CC2)cc1	.	26.8	.	.	.	.
COc1ccc(S(=O)(=O)Nc2cccc(S(=O)(=O)N3CCCCC3)c2)cc1	.	.	.	.	49.6	.
CCOC(=O)C(=O)N(C)c1c(CC)nc2c(OCc3cc(Cl)cc(Cl)c3)cccn12	/	29	.	.	/	/
Cc1ccc(C)c(N2CCN(C(=O)c3ccc(CS(=O)(=O)c4ccccc4C)o3)CC2)c1	.	25	.	.	.	.
CCC(C)[C@H](NC(=O)[C@@H]1Cc2ccccc2CN1C(=O)OC(C)(C)C)C(=O)NCC1CCC(C(=O)O)CC1 (stereo partly specified)	.	.	.	.	.	.
O=C(N/N=C/c1ccccc1C(F)(F)F)c1ccc2nc[nH]c2c1	.	.	.	.	.	.
NN1C(=O)c2cccc3c(C(=O)O)ccc(c23)C1=O	.	.	.	.	58	.
Cc1cccc(NC(=O)Cn2nc(-c3cccs3)ccc2=O)c1C	.	.	.	.	.	.
C=C(C)CNC(=S)N=Nc1c(O)[nH]c2ccc([N+](=O)[O-])cc12	.	.	.	.	.	.
N#CC1=C2SCCN2C(=O)C(C#N)C12CCCCC2 (stereo unspecified)	.	25	.	.	.	.
COc1ccccc1-c1cnc(C(O)c2ccc(F)cc2C)[nH]1 (stereo unspecified)	/	.	.	.	/	/
CCOCCCn1c(=N)c(C(=O)NCc2ccc3c(c2)OCO3)cc2c(=O)n3cccc(C)c3nc21	.	.	.	.	41.5	.
Cc1nc(C)c(-c2ccc(SCc3ccc([N+](=O)[O-])cc3)nn2)s1	.	.	.	.	.	.
SMILES	OX1R antag-1	CHO-K1 Ca antag	M1 ag parental	M1 PAM parental	OX1R antag-2	CHO parental Ca
COc1ccc(C(=O)NCCc2nnc(SCC(=O)Nc3ccccc3)n2C)cc1	.	25	.	.	.	.
Cc1nn(CCO)c2nc(-c3cccs3)cc(C(F)(F)F)c12	.	24.0	.	.	.	.
Cc1sc2nc3ccc(N4CCCC4)nn3c(=O)c2c1C	.	.	.	.	48	.
CC(=O)Nc1ccc(NS(=O)(=O)c2ccc(-c3cnc(C4CC4)o3)cc2)cc1	.	.	.	.	.	.
Cc1ccc(S(=O)(=O)N2[C@@H](c3ccccc3F)C(C(=O)O)=CC[C@H]2c2ccc(Cl)c(Cl)c2)cc1	.	.	.	.	67	.
CC(=O)c1c(C)[nH]c(C(=O)OCCCCN2C(=O)c3ccccc3C2=O)c1C	62.5	33.2	.	.	45.0	74.7
C/C(=N\Nc1cccc([N+](=O)[O-])c1)c1cc(F)ccc1O	.	.	.	.	68	.
CCCNC(=O)c1ccccc1NS(=O)(=O)c1ccc(OC)c(OC)c1	.	.	.	.	.	.
COc1ccc(CCNC(=O)CCCc2nnc3n(C)c(=O)c4sccc4n23)cc1OC	.	.	.	.	.	.
CCOc1ccccc1-c1c2cc(O)c(=O)cc-2oc2cc(O)c(O)cc12	/	.	17	.	/	/
CCc1ccc(N(CC(=O)N2CCOCC2)S(C)(=O)=O)cc1	.	.	.	.	.	.
